Reference: ChEMBL document CHEMBL1136549, “Novel antifungal beta-amino acids: synthesis and activity against Candida albicans” (Bioorg Med Chem Lett, 2003)
≈ marks a conversion by molar mass, not a printed value.

Tested on: Candida albicans
Assay: In vitro inhibitory activity against Candida albicans
Assay type: functional, organism-based
Outline: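 Microbroth dilution; C. albicans ATCC 36082, inoculum 10³ cfu/mL in YNB medium (yeast-nitrogen base 6.7 g/L, glucose 10 g/L, pH 7). Incubated 24 h at 37 °C; growth read photo-/nephelometrically at 360 nm; IC₅₀ determined.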

[1] = Candida albicans, read-out: IC50

| IC50 [µg/mL] | IC50 [1] [µg/mL] | Structure (SMILES) |
| --- | --- | --- |
| 16 |  | CC1CC[C@H](N)[C@@H]1C(=O)O.Cl (single isomer, unassigned; Diastereomer B) |
|  | 32 (≈ 244 µM) | N[C@H]1COC[C@H]1C(=O)O |
| 128 |  | Cl.N[C@H]1CC(O)C[C@H]1C(=O)O (some centres not stated) |
|  | 0.13 | Cl.N[C@H]1CCC[C@H]1C(=O)O |
| 64 (≈ 435 µM) |  | N[C@H]1CSC[C@H]1C(=O)O |
| > 256 |  | Cl.N[C@H]1CCS[C@H]1C(=O)O |
|  | 4 | CC1C[C@H](N)[C@H](C(=O)O)C1.Cl (mixture of isomers) |
|  | 16 | C=C1CC[C@@H](C(=O)O)[C@@H](N)C1.Cl |
| > 256 |  | C=C1CC[C@H](N)[C@H](C(=O)O)C1.Cl |
| 128 |  | C=C1C[C@H](C(=O)O)[C@@H](N)C1.Cl |
| 64 |  | Cl.Cl.NC1C[C@H](N)[C@H](C(=O)O)C1 (mixture of isomers) |
|  | 0.03 | Cl.N[C@H]1C=CCC[C@H]1C(=O)O |
| 128 |  | Cl.N[C@H]1CC[C@H]1C(=O)O |
| 128 |  | CC1CC[C@@H](C(=O)O)[C@H]1N.Cl (some centres not stated) |
| 128 |  | Cl.N[C@H]1CCCC[C@H]1C(=O)O |
|  | 32 | C=C1CC[C@@H](C(=O)O)[C@H]1N.Cl |
| 128 |  | C=CC1C[C@H](N)[C@H](C(=O)O)C1.Cl (some centres not stated) |
| 128 |  | Cl.N[C@H]1CC=CC[C@H]1C(=O)O |
|  | 32 (≈ 206 µM) | N[C@H]1CC2(CC2)C[C@H]1C(=O)O |
| 128 |  | Cl.N[C@H]1CC(F)(F)C[C@H]1C(=O)O |
| 128 |  | C=C1C[C@@H](N)[C@@H](C(=O)O)C1.Cl |
|  | 8 | CC1CC[C@H](N)[C@@H]1C(=O)O.Cl (stereo in doubt) |

Second part, the molecule before the results:

| Structure (SMILES) | IC50 [µg/mL] | IC50 [1] [µg/mL] |
| --- | --- | --- |
| CC1(C)C[C@H](N)[C@H](C(=O)O)C1.Cl | 256 |  |
| C=C1C[C@H](N)[C@H](C(=O)O)C1C.Cl (some centres not stated) | 128 |  |
| C=C1C[C@H](NC(=O)[C@@H](N)CC(C)C)[C@H](C(=O)O)C1.Cl |  | 2 |
| C=C=C1C[C@H](N)[C@H](C(=O)O)C1.Cl | 128 |  |
| C=C1C[C@H](N)[C@H](C(=O)NO)C1 |  | 32 (≈ 205 µM) |
| C=C1C[C@H](N)[C@@H]1C(=O)O.Cl | > 256 |  |
| C=C1C[C@@H](C(=O)O)[C@@H](N)C1C.Cl (mixture of isomers) | 64 |  |
| CC1=C[C@H](N)[C@H](C(=O)O)C1.Cl |  | 8 |
| C=C1C[C@H](N)[C@H](C(=O)N[C@H](CC(C)C)C(=O)O)C1.Cl |  | 16 |
| C[C@]1(N)CCC[C@H]1C(=O)O.Cl | 64 |  |
| CCCC(N)CC(=O)O.Cl (configuration not stated) | > 256 |  |
| C=C1C[C@@H](C(=O)O)[C@H]1N.Cl | > 256 |  |
| Cl.N[C@H]1C=CCO[C@H]1C(=O)O | 64 |  |
| C=C1C[C@H](NCC)[C@H](C(=O)O)C1 | 128 (≈ 756 µM) |  |
| CCCC/C=C1/C[C@H](N)[C@H](C(=O)O)C1.Cl | 128 |  |
| C=C1C[C@H](N)[C@H](c2nnn[nH]2)C1.Cl | 128 |  |
| Cl.N[C@H]1CCC[C@H]1S(=O)(=O)O | > 256 |  |
| Cl.N[C@H]1C=CC[C@H]1C(=O)O |  | 0.5 |
| C=C1C[C@H](N)[C@H](C(=O)OC)C1.Cl |  | 2 |
| Cl.Cl.N[C@H]1CCN[C@H]1C(=O)O | > 256 |  |
| CC1C=C(C(=O)O)C(N)C1.Cl (configuration not stated) |  | 16 |
| C=C1C[C@H](NC(=O)OC(C)(C)C)[C@H](C(=O)O)C1 |  | 16 (≈ 66.3 µM) |
| CC1=C[C@@H](C(=O)O)[C@@H](N)C1.Cl |  | 32 |
| Cl.N[C@H]1CC2(C[C@H]1C(=O)O)OCCO2 |  | 32 |
| N[C@H]1CCC[C@H]1C(F)(F)F |  | 1 (≈ 6.53 µM) |
| C=C1C[C@H](N)[C@H](C(=O)NC)C1.Cl |  | 32 |
| Cl.N[C@H]1CCC[C@H]1P(=O)(O)O | > 256 |  |
| C=C1C[C@H](N)[C@H](C(=O)O)C1 [ICOFUNGIPEN] |  | 0.13 (≈ 0.921 µM) |
| C=C1CN[C@H](C(=O)O)C1.Cl |  | 32 |
| C=C1C[C@@H](CO)[C@@H](N)C1 | > 256 |  |
